According to ChEMBL document CHEMBL1955770, “Inhibition of S/G2 phase CDK4 reduces mitotic fidelity” (J Biol Chem, 2006):

Key:
[1] = target: Ribosomal protein S6 kinase alpha-5 (Homo sapiens) (UniProt O75582); assay: Inhibition of RPS6KA5 Kin.Dom.1 at 1 uM
[2] = target: Cyclin-dependent kinase 16 (Homo sapiens) (UniProt Q00536); assay: Inhibition of PCTK1 at 1 uM
[3] = target: Calcium/calmodulin-dependent protein kinase type 1G (Homo sapiens) (UniProt Q96NX5); assay: Inhibition of CAMK1G at 1 uM
In short: (§1)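 Competition binding screen across a kinase panel with compound at 1 μM. Read-out is % competition. Kinases not hit at this concentration were scored '<50'. No Kd was determined for hits.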

[4] = target: Serine/threonine-protein kinase pim-2 (Homo sapiens) (UniProt Q9P1W9); assay: Inhibition of PIM2 at 1 uM
[5] = target: Casein kinase II subunit alpha (Homo sapiens) (UniProt P68400); assay: Inhibition of CSNK2A1 at 1 uM
[6] = target: 3-phosphoinositide-dependent protein kinase 1 (Homo sapiens) (UniProt O15530); assay: Inhibition of PDPK1 at 1 uM
[7] = target: Serine/threonine-protein kinase 17B (Homo sapiens) (UniProt O94768); assay: Inhibition of STK17B at 1 uM
[8] = target: Myotonin-protein kinase (Homo sapiens) (UniProt Q09013); assay: Inhibition of DMPK at 1 uM
[9] = target: Dual specificity protein kinase CLK4 (Homo sapiens) (UniProt Q9HAZ1); assay: Inhibition of CLK4 at 1 uM
[10] = target: Ephrin type-A receptor 7 (Homo sapiens) (UniProt Q15375); assay: Inhibition of EPHA7 at 1 uM
[11] = target: Serine/threonine-protein kinase PLK4 (Homo sapiens) (UniProt O00444); assay: Inhibition of PLK4 at 1 uM
Serine/threonine-protein kinase PLK4 (Homo sapiens), sequence (O00444 whole entry): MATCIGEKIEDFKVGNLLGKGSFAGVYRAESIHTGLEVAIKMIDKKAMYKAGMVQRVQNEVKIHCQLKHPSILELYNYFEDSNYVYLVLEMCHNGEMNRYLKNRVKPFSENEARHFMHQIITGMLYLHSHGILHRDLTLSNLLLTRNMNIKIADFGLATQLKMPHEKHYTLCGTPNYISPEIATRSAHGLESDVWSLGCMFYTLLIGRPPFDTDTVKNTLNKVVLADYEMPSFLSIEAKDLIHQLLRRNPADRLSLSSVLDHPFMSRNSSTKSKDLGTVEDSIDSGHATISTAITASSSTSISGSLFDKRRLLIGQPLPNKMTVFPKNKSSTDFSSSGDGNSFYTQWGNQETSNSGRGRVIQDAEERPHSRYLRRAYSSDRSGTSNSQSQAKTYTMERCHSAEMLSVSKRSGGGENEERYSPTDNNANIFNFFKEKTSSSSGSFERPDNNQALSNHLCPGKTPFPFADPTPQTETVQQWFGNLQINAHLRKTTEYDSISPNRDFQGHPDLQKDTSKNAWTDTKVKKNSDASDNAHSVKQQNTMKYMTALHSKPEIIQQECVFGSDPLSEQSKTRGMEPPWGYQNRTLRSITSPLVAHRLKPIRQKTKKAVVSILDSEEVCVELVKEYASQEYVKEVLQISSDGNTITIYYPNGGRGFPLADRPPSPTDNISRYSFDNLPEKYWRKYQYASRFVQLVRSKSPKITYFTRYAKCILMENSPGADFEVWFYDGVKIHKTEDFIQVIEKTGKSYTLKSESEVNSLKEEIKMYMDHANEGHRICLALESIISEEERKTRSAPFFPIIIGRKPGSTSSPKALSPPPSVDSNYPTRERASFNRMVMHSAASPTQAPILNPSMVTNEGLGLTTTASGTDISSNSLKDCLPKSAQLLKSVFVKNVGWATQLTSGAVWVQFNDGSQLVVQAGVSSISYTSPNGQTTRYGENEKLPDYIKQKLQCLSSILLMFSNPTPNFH

[12] = target: Mitogen-activated protein kinase 14 (Homo sapiens) (UniProt Q16539); assay: Inhibition of p38-alpha at 1 uM
[13] = target: BMP-2-inducible protein kinase (Homo sapiens) (UniProt Q9NSY1); assay: Inhibition of BIKE at 1 uM; in short: as §1
[14] = target: Tyrosine-protein kinase Fes/Fps (Homo sapiens) (UniProt P07332); assay: Inhibition of FES at 1 uM
[15] = target: AP2-associated protein kinase 1 (Homo sapiens) (UniProt Q2M2I8); assay: Inhibition of AAK1 at 1 uM
[16] = tested on: Serine/threonine-protein kinase B-raf (Homo sapiens), P15056 [V600E]; assay: Inhibition of BRAF(V600E) at 1 uM; in short: as §1
[17] = target: LIM domain kinase 1 (Homo sapiens) (UniProt P53667); assay: Inhibition of LIMK1 at 1 uM
LIM domain kinase 1 (Homo sapiens), sequence (P53667 whole entry, looked up, the tested form may be a part): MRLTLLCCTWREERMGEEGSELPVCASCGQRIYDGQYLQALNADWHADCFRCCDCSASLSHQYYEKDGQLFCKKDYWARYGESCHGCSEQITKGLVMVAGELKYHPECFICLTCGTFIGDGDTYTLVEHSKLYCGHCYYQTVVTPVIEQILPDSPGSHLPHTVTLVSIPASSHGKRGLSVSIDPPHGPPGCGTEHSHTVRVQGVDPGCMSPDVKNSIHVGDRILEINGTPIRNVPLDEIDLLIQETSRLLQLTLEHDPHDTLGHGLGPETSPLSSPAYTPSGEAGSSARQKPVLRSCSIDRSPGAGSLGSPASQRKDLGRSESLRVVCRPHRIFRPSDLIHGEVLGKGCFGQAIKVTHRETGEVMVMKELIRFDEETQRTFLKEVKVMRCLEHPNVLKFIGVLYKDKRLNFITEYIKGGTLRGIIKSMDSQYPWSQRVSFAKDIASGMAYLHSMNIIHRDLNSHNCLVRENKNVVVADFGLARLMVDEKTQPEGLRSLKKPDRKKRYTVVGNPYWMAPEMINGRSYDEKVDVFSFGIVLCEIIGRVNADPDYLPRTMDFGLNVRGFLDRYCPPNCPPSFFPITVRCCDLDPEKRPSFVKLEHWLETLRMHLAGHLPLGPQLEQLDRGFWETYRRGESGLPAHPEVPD

[18] = target: Serine/threonine-protein kinase PAK 4 (Homo sapiens) (UniProt O96013); assay: Inhibition of PAK4 at 1 uM
[19] = target: Protein-tyrosine kinase 6 (Homo sapiens) (UniProt Q13882); assay: Inhibition of PTK6 at 1 uM
Protein-tyrosine kinase 6 (Homo sapiens), sequence (Q13882 whole entry, looked up): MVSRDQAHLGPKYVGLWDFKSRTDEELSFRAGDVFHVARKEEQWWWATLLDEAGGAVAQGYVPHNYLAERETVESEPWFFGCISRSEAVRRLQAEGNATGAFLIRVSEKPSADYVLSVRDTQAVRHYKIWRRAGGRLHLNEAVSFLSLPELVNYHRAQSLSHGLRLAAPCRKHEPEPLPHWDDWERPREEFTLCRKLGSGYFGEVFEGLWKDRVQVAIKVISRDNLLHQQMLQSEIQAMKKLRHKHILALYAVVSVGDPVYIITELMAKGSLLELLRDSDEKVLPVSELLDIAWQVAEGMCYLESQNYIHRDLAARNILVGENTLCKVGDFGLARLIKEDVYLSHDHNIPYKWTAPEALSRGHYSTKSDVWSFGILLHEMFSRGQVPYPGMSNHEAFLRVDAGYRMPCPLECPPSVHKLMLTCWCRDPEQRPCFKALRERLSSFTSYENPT

[20] = target: Receptor tyrosine-protein kinase erbB-2 (Homo sapiens) (UniProt P04626); assay: Inhibition of ERBB2 at 1 uM
[21] = target: Dual specificity protein kinase CLK1 (Homo sapiens) (UniProt P49759); assay: Inhibition of CLK1 at 1 uM
[22] = target: Tyrosine-protein kinase ITK/TSK (Homo sapiens) (UniProt Q08881); assay: Inhibition of ITK at 1 uM
[23] = target: Mast/stem cell growth factor receptor Kit (Homo sapiens) (UniProt P10721); assay: Inhibition of KIT at 1 uM
Mast/stem cell growth factor receptor Kit (Homo sapiens), sequence (P10721 whole entry): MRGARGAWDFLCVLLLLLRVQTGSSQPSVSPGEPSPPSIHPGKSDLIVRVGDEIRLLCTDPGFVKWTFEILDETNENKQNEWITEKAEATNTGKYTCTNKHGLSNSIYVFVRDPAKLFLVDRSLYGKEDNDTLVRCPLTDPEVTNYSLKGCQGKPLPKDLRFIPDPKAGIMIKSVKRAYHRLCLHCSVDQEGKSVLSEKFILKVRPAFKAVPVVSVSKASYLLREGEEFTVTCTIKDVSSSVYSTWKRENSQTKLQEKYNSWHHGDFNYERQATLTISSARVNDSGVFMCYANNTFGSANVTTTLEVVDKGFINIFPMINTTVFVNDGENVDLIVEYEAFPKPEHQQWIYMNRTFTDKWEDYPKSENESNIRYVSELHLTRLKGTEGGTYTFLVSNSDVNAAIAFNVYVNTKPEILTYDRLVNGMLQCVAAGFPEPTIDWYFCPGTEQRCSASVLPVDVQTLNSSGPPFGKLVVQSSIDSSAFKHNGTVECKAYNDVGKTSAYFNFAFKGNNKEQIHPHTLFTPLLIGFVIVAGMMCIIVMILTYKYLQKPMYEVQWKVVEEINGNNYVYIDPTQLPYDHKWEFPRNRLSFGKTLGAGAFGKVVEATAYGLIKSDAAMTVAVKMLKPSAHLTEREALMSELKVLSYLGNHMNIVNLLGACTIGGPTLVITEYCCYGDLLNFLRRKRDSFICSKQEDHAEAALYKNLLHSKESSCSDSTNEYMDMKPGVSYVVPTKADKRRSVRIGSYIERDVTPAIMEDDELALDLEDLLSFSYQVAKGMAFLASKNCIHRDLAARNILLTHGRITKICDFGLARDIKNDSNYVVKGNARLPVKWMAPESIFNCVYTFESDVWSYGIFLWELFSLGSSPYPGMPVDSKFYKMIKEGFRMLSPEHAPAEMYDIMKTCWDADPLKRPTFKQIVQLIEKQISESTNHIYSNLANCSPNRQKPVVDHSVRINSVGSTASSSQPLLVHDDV

[24] = target: Tyrosine-protein kinase HCK (Homo sapiens) (UniProt P08631); assay: Inhibition of HCK at 1 uM
[25] = target: Activated CDC42 kinase 1 (Homo sapiens) (UniProt Q07912); assay: Inhibition of ACK1 at 1 uM; in short: as §1
[26] = target: Death-associated protein kinase 2 (Homo sapiens) (UniProt Q9UIK4); assay: Inhibition of DAPK2 at 1 uM
Death-associated protein kinase 2 (Homo sapiens), sequence (Q9UIK4 whole entry, looked up): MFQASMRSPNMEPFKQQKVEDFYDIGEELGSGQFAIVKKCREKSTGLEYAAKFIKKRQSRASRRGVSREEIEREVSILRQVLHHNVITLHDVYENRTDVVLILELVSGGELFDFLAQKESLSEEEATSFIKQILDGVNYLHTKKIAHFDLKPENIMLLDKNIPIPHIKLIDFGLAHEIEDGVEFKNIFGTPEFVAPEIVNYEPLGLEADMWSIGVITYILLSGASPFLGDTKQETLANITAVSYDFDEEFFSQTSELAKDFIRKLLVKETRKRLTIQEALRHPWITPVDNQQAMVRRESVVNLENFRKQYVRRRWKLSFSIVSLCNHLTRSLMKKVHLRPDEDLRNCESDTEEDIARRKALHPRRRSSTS

[27] = target: Tyrosine-protein kinase Blk (Homo sapiens) (UniProt P51451); assay: Inhibition of BLK at 1 uM; in short: as §1
[28] = target: Membrane-associated tyrosine- and threonine-specific cdc2-inhibitory kinase (Homo sapiens) (UniProt Q99640); assay: Inhibition of PKMYT1 at 1 uM
[29] = target: Ribosomal protein S6 kinase alpha-2 (Homo sapiens) (UniProt Q15349); assay: Inhibition of RPS6KA2 Kin.Dom. 1 at 1 uM
Ribosomal protein S6 kinase alpha-2 (Homo sapiens), sequence (Q15349 whole entry): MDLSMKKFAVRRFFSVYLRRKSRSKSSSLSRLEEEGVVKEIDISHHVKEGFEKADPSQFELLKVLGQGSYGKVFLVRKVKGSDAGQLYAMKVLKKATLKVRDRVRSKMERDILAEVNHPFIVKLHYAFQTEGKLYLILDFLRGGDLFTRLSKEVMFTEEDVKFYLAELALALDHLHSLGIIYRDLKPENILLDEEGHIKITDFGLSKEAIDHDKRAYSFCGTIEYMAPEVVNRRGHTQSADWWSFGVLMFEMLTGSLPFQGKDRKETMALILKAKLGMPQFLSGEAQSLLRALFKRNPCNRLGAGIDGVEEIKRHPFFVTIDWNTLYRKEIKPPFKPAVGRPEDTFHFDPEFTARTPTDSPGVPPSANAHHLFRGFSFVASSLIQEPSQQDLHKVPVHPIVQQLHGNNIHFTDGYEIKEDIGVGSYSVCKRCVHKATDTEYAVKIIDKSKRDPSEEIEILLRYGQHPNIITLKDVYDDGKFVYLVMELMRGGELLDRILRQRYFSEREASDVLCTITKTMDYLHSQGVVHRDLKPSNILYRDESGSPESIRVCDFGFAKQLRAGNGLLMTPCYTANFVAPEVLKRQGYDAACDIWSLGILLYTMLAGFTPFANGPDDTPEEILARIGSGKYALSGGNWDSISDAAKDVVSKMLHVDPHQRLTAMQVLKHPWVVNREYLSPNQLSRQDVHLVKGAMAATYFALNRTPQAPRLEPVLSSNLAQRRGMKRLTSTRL

[30] = target: Fibroblast growth factor receptor 3 (Homo sapiens) (UniProt P22607); assay: Inhibition of FGFR3 at 1 uM
[31] = target: Tyrosine-protein kinase BTK (Homo sapiens) (UniProt Q06187); assay: Inhibition of BTK at 1 uM; in short: as §1
[32] = target: Tyrosine-protein kinase TXK (Homo sapiens) (UniProt P42681); assay: Inhibition of TXK at 1 uM
[33] = target: Receptor-type tyrosine-protein kinase FLT3 (Homo sapiens) (UniProt P36888); assay: Inhibition of FLT3 at 1 uM

Ribosomal protein S6 kinase alpha-5 (Homo sapiens), sequence (O75582 whole entry, looked up): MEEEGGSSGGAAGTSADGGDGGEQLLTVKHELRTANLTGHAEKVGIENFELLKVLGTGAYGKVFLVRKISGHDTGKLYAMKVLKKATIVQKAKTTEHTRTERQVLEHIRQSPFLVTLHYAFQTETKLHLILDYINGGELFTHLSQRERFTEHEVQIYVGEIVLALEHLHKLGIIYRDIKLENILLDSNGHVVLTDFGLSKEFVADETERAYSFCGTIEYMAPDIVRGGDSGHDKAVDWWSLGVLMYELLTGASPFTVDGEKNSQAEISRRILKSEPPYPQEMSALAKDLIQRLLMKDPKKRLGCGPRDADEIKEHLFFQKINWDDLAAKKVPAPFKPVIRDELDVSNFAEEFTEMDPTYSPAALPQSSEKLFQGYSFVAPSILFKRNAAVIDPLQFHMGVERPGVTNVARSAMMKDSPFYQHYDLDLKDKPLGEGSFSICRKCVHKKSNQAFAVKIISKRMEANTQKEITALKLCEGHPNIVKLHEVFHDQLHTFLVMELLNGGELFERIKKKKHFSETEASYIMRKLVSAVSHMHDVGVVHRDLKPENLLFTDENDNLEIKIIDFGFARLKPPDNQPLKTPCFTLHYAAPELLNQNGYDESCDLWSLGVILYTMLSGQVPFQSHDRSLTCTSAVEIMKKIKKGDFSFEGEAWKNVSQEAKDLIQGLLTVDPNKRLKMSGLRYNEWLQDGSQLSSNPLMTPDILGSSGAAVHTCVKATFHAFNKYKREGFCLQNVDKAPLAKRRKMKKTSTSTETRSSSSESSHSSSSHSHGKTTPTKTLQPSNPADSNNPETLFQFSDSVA

**Q.** For `CN1CCN(c2ccc(Nc3nc(N)c(C(=O)c4ccc5c(c4)OCCO5)s3)cc2)CC1`, which inhibition [1] is on record?
**A.** < 50%

**Q.** What about the inhibition [2] of the same compound?
**A.** 99%

**Q.** And the inhibition [3]?
**A.** < 50%

**Q.** What about the inhibition [4] of the same compound?
**A.** < 50%

**Q.** And the inhibition [5]?
**A.** < 50%

**Q.** And the inhibition [6]?
**A.** < 50%

**Q.** And the inhibition [7]?
**A.** < 50%

**Q.** What about the inhibition [8] of the same compound?
**A.** < 50%

**Q.** And the inhibition [9]?
**A.** 97%

**Q.** And the inhibition [10]?
**A.** < 50%

**Q.** What about the inhibition [11] of the same compound?
**A.** < 50%

**Q.** What about the inhibition [12] of the same compound?
**A.** < 50%

**Q.** And the inhibition [13]?
**A.** < 50%

**Q.** And the inhibition [14]?
**A.** < 50%

**Q.** And the inhibition [15]?
**A.** 84%

**Q.** What about the inhibition [16] of the same compound?
**A.** < 50%

**Q.** And the inhibition [17]?
**A.** < 50%

**Q.** And the inhibition [18]?
**A.** < 50%

**Q.** And the inhibition [19]?
**A.** < 50%

**Q.** And the inhibition [20]?
**A.** < 50%

**Q.** What about the inhibition [21] of the same compound?
**A.** 100%

**Q.** What about the inhibition [22] of the same compound?
**A.** < 50%

**Q.** And the inhibition [23]?
**A.** < 50%

**Q.** What about the inhibition [24] of the same compound?
**A.** < 50%

**Q.** And the inhibition [25]?
**A.** < 50%

**Q.** And the inhibition [26]?
**A.** < 50%

**Q.** What about the inhibition [27] of the same compound?
**A.** < 50%

**Q.** What about the inhibition [28] of the same compound?
**A.** < 50%

**Q.** And the inhibition [29]?
**A.** < 50%

**Q.** And the inhibition [30]?
**A.** < 50%

**Q.** And the inhibition [31]?
**A.** < 50%

**Q.** And the inhibition [32]?
**A.** < 50%

**Q.** What about the inhibition [33] of the same compound?
**A.** < 50%
